We go through 2 compounds from ChEMBL document CHEMBL2424628, “Discovery of potent and selective nonsteroidal indazolyl amide glucocorticoid receptor agonists” (Bioorg Med Chem Lett, 2013).

One test addresses T1, Androgen receptor (Homo sapiens, UniProt P10275).
T1 sequence (P10275 whole entry): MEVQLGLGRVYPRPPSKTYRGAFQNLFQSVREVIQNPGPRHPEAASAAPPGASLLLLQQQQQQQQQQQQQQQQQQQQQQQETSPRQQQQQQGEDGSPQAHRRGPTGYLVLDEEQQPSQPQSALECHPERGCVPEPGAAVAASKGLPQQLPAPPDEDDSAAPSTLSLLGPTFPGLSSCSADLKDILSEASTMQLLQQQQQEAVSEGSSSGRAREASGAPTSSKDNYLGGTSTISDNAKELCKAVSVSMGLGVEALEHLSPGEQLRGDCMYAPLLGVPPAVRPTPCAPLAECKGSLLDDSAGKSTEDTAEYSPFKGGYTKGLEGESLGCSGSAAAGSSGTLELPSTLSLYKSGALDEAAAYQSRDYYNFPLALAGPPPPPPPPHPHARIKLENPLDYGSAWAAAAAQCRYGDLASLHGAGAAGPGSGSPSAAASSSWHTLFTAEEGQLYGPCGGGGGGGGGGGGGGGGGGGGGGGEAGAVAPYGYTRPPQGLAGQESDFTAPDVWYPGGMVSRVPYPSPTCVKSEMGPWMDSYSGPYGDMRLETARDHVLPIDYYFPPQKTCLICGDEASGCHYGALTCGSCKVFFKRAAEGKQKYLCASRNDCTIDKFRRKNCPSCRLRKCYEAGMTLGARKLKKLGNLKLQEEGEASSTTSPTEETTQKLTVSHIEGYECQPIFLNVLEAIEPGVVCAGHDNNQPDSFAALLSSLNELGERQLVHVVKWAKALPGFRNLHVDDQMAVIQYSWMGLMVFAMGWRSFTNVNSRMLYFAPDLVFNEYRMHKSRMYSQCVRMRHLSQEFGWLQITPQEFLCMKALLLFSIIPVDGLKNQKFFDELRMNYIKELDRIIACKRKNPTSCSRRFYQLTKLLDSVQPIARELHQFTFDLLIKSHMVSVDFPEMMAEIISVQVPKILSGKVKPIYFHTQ
Briefly: Binding affinity to androgen receptor (unknown origin) by fluorescence polarization assay. The gist of the method:
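Fluorescence polarization competition between test compound and a fluorescently labeled ligand for full-length receptor or its ligand binding domain. IC50 from a four-parameter logistic fit of the polarization signal, converted to Ki with Cheng–Prusoff […]. Means of duplicate experiments.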

For test [1], the target named is T2, Glucocorticoid receptor (Homo sapiens) (UniProt P04150).
T2 sequence (whole entry): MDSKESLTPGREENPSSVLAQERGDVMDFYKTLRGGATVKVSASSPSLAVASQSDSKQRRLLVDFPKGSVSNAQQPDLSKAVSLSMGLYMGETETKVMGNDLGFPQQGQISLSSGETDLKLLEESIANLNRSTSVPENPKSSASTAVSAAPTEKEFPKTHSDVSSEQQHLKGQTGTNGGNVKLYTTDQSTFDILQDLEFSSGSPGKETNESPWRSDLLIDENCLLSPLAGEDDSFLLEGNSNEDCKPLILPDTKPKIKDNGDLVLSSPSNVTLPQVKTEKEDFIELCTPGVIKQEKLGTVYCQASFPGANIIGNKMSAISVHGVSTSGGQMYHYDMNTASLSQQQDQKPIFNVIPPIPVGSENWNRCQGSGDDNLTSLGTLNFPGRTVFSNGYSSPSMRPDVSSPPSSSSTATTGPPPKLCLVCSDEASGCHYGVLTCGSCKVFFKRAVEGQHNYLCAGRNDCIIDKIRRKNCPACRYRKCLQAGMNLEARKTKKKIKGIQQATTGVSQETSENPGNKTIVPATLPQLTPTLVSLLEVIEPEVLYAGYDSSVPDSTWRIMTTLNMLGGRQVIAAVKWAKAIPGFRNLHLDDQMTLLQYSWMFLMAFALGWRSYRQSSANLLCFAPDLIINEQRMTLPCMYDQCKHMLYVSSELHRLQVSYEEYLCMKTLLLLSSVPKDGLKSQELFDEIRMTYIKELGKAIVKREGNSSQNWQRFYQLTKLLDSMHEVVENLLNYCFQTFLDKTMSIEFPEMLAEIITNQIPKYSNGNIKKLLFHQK
Briefly: Transactivation of glucocorticoid receptor ligand binding domain (unknown origin) transfected in human HeLa cells assessed as activation of NP-1 by GAL4 luciferase reporter gene assay relative to dexamethasone. The format is cell-based. The gist of the method:
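HeLa line (NP-1) stably transfected with a GR ligand binding domain chimera in a GAL4 luciferase reporter system, run in agonist mode. Direct GR-LBD activation read as increased luciferase activity. Means of two or more experiments in triplicate.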
(In general: A reporter such as luciferase makes a cellular process visible.)

The target of test [2] is T3, Glucocorticoid receptor (Homo sapiens, UniProt P04150).
T3 sequence (P04150 whole entry): T2 sequence (whole entry)
In words: Transactivation of glucocorticoid receptor ligand binding domain (unknown origin) transfected in human HeLa cells assessed as activation of NP-1 by GAL4 luciferase reporter gene assay. The format is cell-based.

In test [3] the target is T2, Glucocorticoid receptor (Homo sapiens). In words: Agonist activity at glucocorticoid receptor in human A549 cells assessed as inhibition of IL-1beta-induced NF-kappaB dependent E-selectin activation by luciferase reporter gene assay relative to dexamethasone. The format is cell-based.
Test [4] shares this target. In words: Agonist activity at glucocorticoid receptor in human A549 cells assessed as inhibition of PMA-induced AP-1 activation by luciferase reporter gene assay relative to dexamethasone. The format is cell-based. In short, it runs like this:
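A549 lung epithelial cells stably carrying a luciferase reporter with 5 copies of the AP-1 response element; AP-1 induced with PMA (15 ng/ml). Compound inhibition of induction read as decreased luciferase. […] Means of two or more experiments in triplicate.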

Test [5] concerns the target T3, Glucocorticoid receptor. Briefly: Agonist activity at glucocorticoid receptor in human A549 cells assessed as inhibition of IL-1beta-induced NF-kappaB dependent E-selectin activation by luciferase reporter gene assay. The format is cell-based.
The target of test [6] is T3, Glucocorticoid receptor. Briefly: Binding affinity to glucocorticoid receptor (unknown origin) by fluorescence polarization assay. A general note: Fluorescence polarisation rises when a labelled molecule tumbles more slowly, as on binding a larger partner.

The structures appear in SMILES notation.

Take `CC(C)(C(=O)Nc1nncs1)[C@@H](c1ccccc1)c1ccc2c(cnn2-c2ccc(F)cc2)c1`: the Ki on Androgen receptor is above 25000 nM; at Glucocorticoid receptor [6], 5.1 nM. Also, the Efficacy in test [1] turned out to be 106%; in test [3], 86%; in test [4] it was 93%. Moreover, the EC50 on Glucocorticoid receptor [2] came to 5.8 nM; on Glucocorticoid receptor [5], 4 nM.
Take `CC(C)(C(=O)Nc1nncs1)[C@H](c1ccccc1)c1ccc2c(cnn2-c2ccc(F)cc2)c1`: the Ki on Androgen receptor is above 25000 nM; on Glucocorticoid receptor [6], 6.7 nM. Also, the Efficacy in test [4] was found to be 50%.

Usually Ki stands for the dissociation constant of the complex between target and ligand, obtained from inhibition or displacement. One may read the EC50 as the midpoint of the concentration-response curve.
